The source made the active and inactive calls. No cut-off for these calls is given here.
What was measured:
REH [1] = experiment: Cytostatic activity against human REH cells at 2 umol/L measured after 2 to 3 days using Burker counting chamber; assay type: functional, cell-based
How it was run: (§1)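 Cells were seeded at 2.5 × 10^5 cells/mL in DMSO-containing medium, with or without 2 μmol/L compound. Cells were counted daily in a Bürker chamber. PDL was calculated as log(Nf/N0)/log 2 over 6 days. Values are mean ± SD of three experiments, compared with DMSO controls.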

[2] = Cytotoxicity against human REH cells assessed as reduction in viable cells measured after 24 hrs by Hoechst-33258 staining-based FACS analysis; assay type: functional, cell-based
How it was run: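 Leukemic lines kept in RPMI1640 with 10% FBS, penicillin/streptomycin, 37 °C, 5% CO2. Seeded at 2 × 10^5 cells/mL and exposed 24 h to a range of compound concentrations (DMSO stock); medium and DMSO negative controls. Live fraction taken from Hoechst 33258-negative singlets by flow cytometry. EC50 from five-parameter nonlinear regression.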

NALM-6 [3] = experiment: Cytostatic activity against human NALM6 cells assessed as population doubling level at 2 umol/L after 6 days using Burker counting chamber (reference value: 3.44); assay type: functional; how it was run: as §1
REH [4] = experiment: Cytostatic activity against human REH cells assessed as population doubling level at 2 umol/L after 6 days by Burker counting chamber (reference value: 3.55); assay type: functional; how it was run: as §1
Jurkat [5] = experiment: Cytostatic activity against eFluor670-labelled human Jurkat cells assessed as live cells at 2 umol/L measured immediately after compound addition by Hoechst-33258 staining-based FACS analysis (reference value: 98.2%); assay type: functional
Jurkat [6] = experiment: Cytostatic activity against eFluor670-labelled human Jurkat cells assessed as live cells at 2 umol/L measured on day 3 by Hoechst-33258 staining-based FACS analysis (reference value: 98.3%); assay type: functional
Jurkat [7] = experiment: Cytostatic activity against eFluor670-labelled human Jurkat cells assessed as live cells at 2 umol/L measured on day 4 by Hoechst-33258 staining-based FACS analysis (reference value: 97.3%); assay type: functional
NALM-6 [8] = experiment: Cytostatic activity against eFluor670-labelled human NALM6 cells assessed as live cells at 2 umol/L measured on day 1 by Hoechst-33258 staining-based FACS analysis (reference value: 95.5%); assay type: functional
NALM-6 [9] = experiment: Cytostatic activity against eFluor670-labelled human NALM6 cells assessed as live cells at 2 umol/L measured on day 3 by Hoechst-33258 staining-based FACS analysis (reference value: 98.6%); assay type: functional
REH [10] = experiment: Cytostatic activity against eFluor670-labelled human REH cells assessed as live cells at 2 umol/L measured on day 3 by Hoechst-33258 staining-based FACS analysis (reference value: 90.2%); assay type: functional
REH [11] = experiment: Cytostatic activity against eFluor670-labelled human REH cells assessed as live cells at 2 umol/L measured on day 4 by Hoechst-33258 staining-based FACS analysis (reference value: 88%); assay type: functional
[12] = Cytotoxicity against CD14+ monocytes in human PBMC population assessed as reduction in viable cells measured after 24 hrs by Hoechst-33258 staining-based FACS analysis; assay type: toxicity, cell-based, Monocyte
How it was run: (§2)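 PBMC were isolated from blood on a Ficoll-Paque gradient and seeded at 1 × 10^5 cells/well in 400 μL RPMI1640. Cells were exposed to a range of compound concentrations for 24 h. Viable CD3+, CD14+ and CD20+ populations were measured as Hoechst 33258-negative singlets by flow cytometry. EC50 was obtained by five-parameter nonlinear regression.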

[13] = Cytotoxicity against CD14+ monocytes in human PBMC population assessed as viable cells at 15 umol/L measured after 24 hrs by Hoechst-33258 staining-based FACS analysis (reference value: 13.8%); assay type: toxicity, cell-based, Monocyte; conditions: read-out: Activity; how it was run: as §2
[14] = Cytotoxicity against CD14+ monocytes in human PBMC population assessed as viable cells at 100 umol/L measured after 24 hrs by Hoechst-33258 staining-based FACS analysis (reference value: 13.8%); assay type: toxicity, cell-based, Monocyte; conditions: read-out: Activity; how it was run: as §2
[15] = Cytotoxicity against PHA/LPS-stimulated CD3-positive T-lymphocytes in eFluor670-labeled human PBMC assessed as division index at 2 umol/L administered post 18 hrs of PHA/LPS-stimulation measured after 72 hrs by Hoechst-33258 staining-based FACS analysis (reference value: 0.381); assay type: toxicity; conditions: t-cell, 2 µM
[16] = Cytotoxicity against PHA/LPS-stimulated CD3-positive T-lymphocytes in eFluor-670-labeled human PBMC assessed as divided cells at 2 umol/L administered post 18 hrs of PHA/LPS-stimulation measured after 72 hrs by Hoechst-33258 staining-based FACS analysis (reference value: 24.2%); assay type: toxicity; conditions: t-cell, 2 µM
How it was run: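 PBMC were labelled with 1 μmol/L CPD, stimulated with PHA (5 μg/mL) plus LPS (1 μg/mL), and seeded at 3 × 10^5 cells/well in 300 μL. Compound was added after 18 h and left for 72 h. Cells were stained with anti-CD3. Unstimulated cells set the CPD+ gate. Proliferation index, division index and % divided were calculated for CPD+CD3+ Hoechst-negative cells.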

[17] = target: Myc proto-oncogene protein (Homo sapiens) (UniProt P01106); experiment: Inhibition of C-MYC in human REH cells assessed as decrease in LDHA level at EC50 measured after 24 hrs by RT-qPCR analysis; assay type: cell-based
[18] = target: Myc proto-oncogene protein (Homo sapiens) (UniProt P01106); experiment: Inhibition of C-MYC in human Jurkat cells assessed as decrease in GLS level at EC50 measured after 24 hrs by RT-qPCR analysis; assay type: cell-based
NALM-6 [19] = experiment: Inhibition of P70S6K in human NALM6 cells assessed as decrease in C-MYC expression measured after 24 hrs by immunoblot analysis; assay type: cell-based
How it was run: (§3)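 Cells prepared as for RT-qPCR (7.5 × 10^5 cells/mL). Treated either with the line-specific EC50 concentration over a time course, or 24 h with graded concentrations up to that EC50. Cells washed with phosphatase inhibitors and lysed in RIPA; 40 μg protein per lane on SDS-PAGE, then nitrocellulose. Immunoblotted for C-MYC, P70S6K, p-P70S6K (Ser424) and actin.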

REH [20] = experiment: Inhibition of P70S6K in human REH cells assessed as decrease in C-MYC expression measured after 24 hrs by immunoblot analysis; assay type: cell-based; how it was run: as §3
REH [21] = experiment: Inhibition of P70S6K in human REH cells assessed as decrease in phosphorylated P70S6K expression measured after 24 hrs by immunoblot analysis; assay type: cell-based; how it was run: as §3
NALM-6 [22] = experiment: Inhibition of P70S6K in human NALM6 cells assessed as decrease in C-MYC expression at 2 to 20 umol/L by immunoblot analysis; assay type: cell-based; conditions: TDE = time-dependent effect; how it was run: as §3
[23] = Cytotoxicity against human PBMC assessed as reduction in viable cells measured after 24 hrs by Hoechst-33258 staining-based FACS analysis; assay type: toxicity, cell-based
How it was run: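 Human PBMC isolated on a Ficoll-Paque gradient, seeded at 1 × 10^5 cells/well in RPMI1640. Exposed 24 h to a compound concentration range; medium and DMSO negative controls. Cells stained with Hoechst 33258 and read by flow cytometry; live-cell percentage from Hoechst-negative singlets. EC50 by five-parameter nonlinear regression.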

Jurkat [24] = experiment: Inhibition of P70S6K in human Jurkat cells assessed as inhibition of phosphorylated P70S6K expression up to 20 umol/L measured after 24 hrs by immunoblot analysis; assay type: cell-based; how it was run: as §3
[25] = Cytotoxicity against B lymphocytes in human PBMC population assessed as reduction in viable cells measured after 24 hrs by Hoechst-33258 staining-based FACS analysis; assay type: toxicity, cell-based, B-cell; how it was run: as §2

Myc proto-oncogene protein (Homo sapiens), sequence (P01106 whole entry): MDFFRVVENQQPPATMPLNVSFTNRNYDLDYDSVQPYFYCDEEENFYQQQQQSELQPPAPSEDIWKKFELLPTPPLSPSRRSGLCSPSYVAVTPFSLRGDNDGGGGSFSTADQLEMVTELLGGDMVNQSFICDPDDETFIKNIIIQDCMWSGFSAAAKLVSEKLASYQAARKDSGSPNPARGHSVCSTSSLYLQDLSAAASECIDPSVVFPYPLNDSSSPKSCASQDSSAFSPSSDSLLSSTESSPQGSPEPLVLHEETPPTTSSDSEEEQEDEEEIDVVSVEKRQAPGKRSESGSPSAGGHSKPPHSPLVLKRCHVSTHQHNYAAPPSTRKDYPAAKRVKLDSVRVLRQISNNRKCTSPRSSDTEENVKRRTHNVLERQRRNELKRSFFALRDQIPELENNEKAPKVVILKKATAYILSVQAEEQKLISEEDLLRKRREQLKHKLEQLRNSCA

With `CCCCCC(=O)C1=C(O)C(=O)c2c(O)c(O)cc(O)c2C1=O` the Activity (REH [1]) was “Active”, the EC50 [2] was 22 µM and the Activity (NALM-6 [3]) was 1.75. The Activity (REH [4]) was 1.32, the Activity (Jurkat [5]) was 98.2% and the Activity (Jurkat [6]) was 69.2%. For the same compound, the Activity (Jurkat [7]) was 39.5%, the Activity (NALM-6 [8]) was 95.2% and the Activity (NALM-6 [9]) was 98.1%. The Activity (REH [10]) was 15.8%, the Activity (REH [11]) was 6.9% and the EC50 at 24 h [12] was 15.1 µM. It also gave a viability at 24 h, 15 µM [13] of 8.1%, a viability at 24 h, 100 µM [14] of 0.21% and an Activity_index [15] of 0.196. The Activity [16] was 15.9%, the inhibition [17] was “Active” and the inhibition [18] was “Active”. For the same compound, the inhibition (NALM-6 [19]) was “Dose-dependent effect”, the inhibition (REH [20]) was “Dose-dependent effect” and the inhibition (REH [21]) was “Dose-dependent effect”. The inhibition (NALM-6 [22]) was “Tde”, the EC50 at 24 h [23] was 56.1 µM and the inhibition (Jurkat [24]) was “Active”. The EC50 at 24 h [25] was greater than 50 µM.

Source: ChEMBL document CHEMBL3868590, “Quambalarine B, a Secondary Metabolite from Quambalaria cyanescens with Potential Anticancer Properties” (J Nat Prod, 2016)
